Calls of active or inactive are those of the source. The calls are words filed in the database; no cut-off is given here.
Legend:
[1] = system: Respiratory syncytial virus; test: Antiviral activity against RSV infected in human A549 cells assessed as reduction in viral titer at 10 uM incubated for 15 hrs by immunostaining analysis; assay type: functional
Method in brief: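 RSV long strain (propagated in HEp-2, sucrose-gradient purified) infected A549 cells at MOI 1 for 2 h. Inoculum removed, then compound at 10 μM for 15 h. Progeny virus titred by immunostaining in HEp-2 cells with biotin-conjugated goat anti-RSV antibody. Log reduction = log10 mean titer of vehicle-treated cells minus log10 mean titer with compound.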

A549 [2] = test: Antiinflammatory activity against in human A549 cells assessed as reduction in RSV-induced NF-kappaB mRNA expression at 10 uM incubated for 4 hrs by qRT-PCR analysis; assay type: functional, cell-based
A549 [3] = test: Antiinflammatory activity against in human A549 cells transfected with NF-kappaB-Luc assessed as reduction in RSV-induced NF-kappaB activation at 10 uM incubated for 15 hrs by luciferase reporter gene assay; assay type: functional, cell-based
Method in brief: (§1)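 A549 cells transfected in triplicate with luciferase plasmids, either NF-κB-Luc or IRF-3-site reporters. At 20 h post-transfection, infected with RSV (MOI 1). Virus removed at 2 h, then 10 μM compound added for 15 h. Cells then harvested and lysed for luciferase activity.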

[4] = system: Respiratory syncytial virus; test: Antiviral activity against RSV infected in human A549 cells assessed as reduction in viral N protein at 10 uM incubated for 15 hrs by Western blot analysis; assay type: functional, organism-based
Method in brief: (§2)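 A549 cells infected with RSV (MOI 1) and treated with 10 μM compound for 15 h. Viral proteins detected by western blot of lysates using anti-RSV or anti-F antibodies, with β-actin as loading control. Membranes blocked in 5% milk in TBS-Tween 20.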

[5] = target: T1, Nuclear factor NF-kappa-B complex (Homo sapiens) (UniProt Q00653+P19838+Q04206); test: Inhibition of NF-kappaB in human A549 cells assessed as reduction in p65 Ser536 phosphorylation at 10 uM measured after 4 hrs by Western blot analysis; assay type: cell-based
Method in brief: (§3)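 A549 cells infected or mock-infected with RSV (MOI 5), then treated with 10 μM compound for 4 h. Nuclear extracts (or total lysates) prepared, resolved by SDS-PAGE, transferred to PVDF, and probed by western blot. β-actin as loading control.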

[6] = target: T1, Nuclear factor NF-kappa-B complex (Homo sapiens); test: Inhibition of NF-kappaB in human A549 cells assessed as reduction in p65 Ser276 phosphorylation at 10 uM measured after 4 hrs by Western blot analysis; assay type: cell-based; method in brief: as §3
[7] = system: Respiratory syncytial virus; test: Antiviral activity against RSV infected in human A549 cells assessed as reduction in viral matrix protein at 10 uM incubated for 15 hrs by Western blot analysis; assay type: functional, organism-based; method in brief: as §2
A549 [8] = test: Antiinflammatory activity against in human A549 cells transfected with PRDIII-I-Luc and IRF-3-Luc assessed as reduction in RSV-induced IRF3 activation at 10 uM incubated for 15 hrs by luciferase reporter gene assay; assay type: functional, cell-based; method in brief: as §1
[9] = system: Respiratory syncytial virus; test: Antiviral activity against RSV infected in human A549 cells assessed as reduction in viral titer at 7.5 uM incubated for 15 hrs by immunostaining analysis; assay type: functional
Method in brief: (§4)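 Dose-response: A549 cells infected with RSV long strain at MOI 1, then treated with a range of compound concentrations for 15 h. Total virus harvested and titred by immunostaining in HEp-2 cells with biotin-conjugated goat anti-RSV antibody. Reduction expressed as log decrease in titer relative to vehicle (DMSO) control.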

[10] = target: Interferon regulatory factor 3 (Homo sapiens) (UniProt Q14653); test: Inhibition of IRF3 in RSV-infected human A549 cells assessed as reduction in IRF3 nuclear translocation at 10 uM measured upto 15 hrs by Western blot analysis; conditions: time hrs <=15
A549 [11] = test: Antiinflammatory activity against in human A549 cells assessed as reduction in RSV-induced IRF3 mRNA expression at 10 uM incubated for 4 hrs by qRT-PCR analysis; assay type: functional, cell-based
[12] = target: T1, Nuclear factor NF-kappa-B complex (Homo sapiens); test: Inhibition of NF-kappaB in human A549 cells assessed as reduction in p65 Ser276 phosphorylation at 10 uM measured after 15 hrs by Western blot analysis; assay type: cell-based
Method in brief: (§5)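 A549 cells infected or mock-infected with RSV (MOI 1), then treated with 10 μM compound for 15 h. Nuclear extracts prepared and analysed by western blot after SDS-PAGE and PVDF transfer. β-actin as loading control.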

[13] = target: Interferon regulatory factor 3 (Homo sapiens) (UniProt Q14653); test: Inhibition of IRF3 in RSV-infected human A549 cells assessed as reduction in IRF3 Ser396 phosphorylation at 10 uM measured upto 15 hrs by Western blot analysis; conditions: time hrs <=15
[14] = system: Respiratory syncytial virus; test: Antiviral activity against RSV infected in human A549 cells assessed as reduction in viral phosphoprotein at 10 uM incubated for 15 hrs by Western blot analysis; assay type: functional, organism-based; method in brief: as §2
[15] = system: Respiratory syncytial virus; test: Antiviral activity against RSV infected in human A549 cells assessed as reduction in viral RNA at 10 uM measured upto 24 hrs by qRT-PCR analysis; assay type: functional, organism-based; conditions: time hrs <=24
Method in brief: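 A549 cells infected with RSV (MOI 1), then given 10 μM compound. RSV genome copies in cells quantified by RT-qPCR at 6, 15 and 24 h post-treatment. A fusion inhibitor served as a reference control.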

[16] = target: T1, Nuclear factor NF-kappa-B complex (Homo sapiens); test: Inhibition of NF-kappaB in human A549 cells assessed as reduction in p65 nuclear translocation at 10 uM measured after 4 hrs by Western blot analysis; assay type: cell-based; method in brief: as §3
[17] = target: T2, Interferon regulatory factor 3 (Homo sapiens) (UniProt Q14653); test: Inhibition of poly I:C-induced IRF3 (unknown origin) transfected in human HEK293 cells co-transfected with IRF3-Luc gene incubated for 4 hrs by luciferase reporter gene; assay type: cell-based
T2 sequence (whole entry): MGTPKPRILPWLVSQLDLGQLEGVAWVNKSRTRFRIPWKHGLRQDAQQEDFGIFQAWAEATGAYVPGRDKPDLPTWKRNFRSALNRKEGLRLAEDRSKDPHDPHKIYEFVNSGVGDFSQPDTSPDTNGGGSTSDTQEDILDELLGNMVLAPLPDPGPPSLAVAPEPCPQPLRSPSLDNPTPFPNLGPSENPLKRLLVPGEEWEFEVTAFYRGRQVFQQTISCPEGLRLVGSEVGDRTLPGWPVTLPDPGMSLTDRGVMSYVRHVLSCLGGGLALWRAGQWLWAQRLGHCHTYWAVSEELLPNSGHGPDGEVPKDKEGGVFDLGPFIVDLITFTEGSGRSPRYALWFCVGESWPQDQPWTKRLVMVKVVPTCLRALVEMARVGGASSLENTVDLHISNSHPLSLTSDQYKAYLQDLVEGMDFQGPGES
Method in brief: (§6)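 HEK-293 cells transiently transfected with IRF-3 or NF-κB luciferase reporter. At 15 h post-transfection, cells transfected with Poly I:C in the presence of compound. Luciferase activity then measured.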

[18] = target: T1, Nuclear factor NF-kappa-B complex (Homo sapiens); test: Inhibition of NF-kappaB in human A549 cells assessed as reduction in p65 Ser536 phosphorylation at 10 uM measured after 15 hrs by Western blot analysis; assay type: cell-based; method in brief: as §5
A549 [19] = test: Cytotoxicity against human A549 cells assessed as reduction in cell viability incubated for 15 hrs by trypan blue assay; conditions: a549, 15 h
[20] = target: T1, Nuclear factor NF-kappa-B complex (Homo sapiens); test: Inhibition of poly I:C-induced NF-kappaB (unknown origin) transfected in human HEK293 cells co-transfected with NF-kappaB-Luc gene incubated for 4 hrs by luciferase reporter gene; assay type: cell-based; method in brief: as §6
[21] = target: T1, Nuclear factor NF-kappa-B complex (Homo sapiens); test: Inhibition of NF-kappaB in human A549 cells assessed as reduction in p65 nuclear translocation at 10 uM measured after 15 hrs by Western blot analysis; assay type: cell-based; method in brief: as §5
SAEC [22] = test: Antiinflammatory activity against in human SAEC cells assessed as reduction in RSV-induced TNF-alpha production at 10 uM incubated for 4 hrs by immunoassay; assay type: functional, cell-based
Method in brief: (§7)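 Primary small airway epithelial cells infected with RSV long strain at MOI 5. Virus removed at 2 h, then 10 μM compound added. Supernatant collected 4 h post-treatment. Cytokines/chemokines quantified with a multiplex human profiling bead kit (Bio-Plex).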

SAEC [23] = test: Antiinflammatory activity against in human SAEC cells assessed as reduction in RSV-induced IL-6 production at 10 uM incubated for 4 hrs by immunoassay; assay type: functional, cell-based; method in brief: as §7
SAEC [24] = test: Antiinflammatory activity against in human SAEC cells assessed as reduction in RSV-induced MIP-1beta production at 10 uM incubated for 4 hrs by immunoassay; assay type: functional, cell-based; method in brief: as §7
[25] = target: T1, Nuclear factor NF-kappa-B complex (Homo sapiens); test: Inhibition of TNF-alpha-induced NF-kappaB (unknown origin) transfected in human HEK293 cells co-transfected with NF-kappaB-Luc gene incubated for 4 hrs by luciferase reporter gene; assay type: cell-based
Method in brief: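 HEK-293 cells transiently transfected with NF-κB luciferase reporter. At 15 h post-transfection, stimulated with 10 ng/ml TNF-α in the presence of compound. Luciferase activity then measured.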

[26] = system: Respiratory syncytial virus; test: Antiviral activity against RSV infected in human A549 cells assessed as reduction in viral titer at 2.5 uM incubated for 15 hrs by immunostaining analysis; assay type: functional; method in brief: as §4
[27] = system: Respiratory syncytial virus; test: Antiviral activity against RSV infected in human A549 cells assessed as reduction in viral genome copies at 10 uM measured after 15 hrs by RT-qPCR analysis

T1 sequence (P19838 whole entry, looked up): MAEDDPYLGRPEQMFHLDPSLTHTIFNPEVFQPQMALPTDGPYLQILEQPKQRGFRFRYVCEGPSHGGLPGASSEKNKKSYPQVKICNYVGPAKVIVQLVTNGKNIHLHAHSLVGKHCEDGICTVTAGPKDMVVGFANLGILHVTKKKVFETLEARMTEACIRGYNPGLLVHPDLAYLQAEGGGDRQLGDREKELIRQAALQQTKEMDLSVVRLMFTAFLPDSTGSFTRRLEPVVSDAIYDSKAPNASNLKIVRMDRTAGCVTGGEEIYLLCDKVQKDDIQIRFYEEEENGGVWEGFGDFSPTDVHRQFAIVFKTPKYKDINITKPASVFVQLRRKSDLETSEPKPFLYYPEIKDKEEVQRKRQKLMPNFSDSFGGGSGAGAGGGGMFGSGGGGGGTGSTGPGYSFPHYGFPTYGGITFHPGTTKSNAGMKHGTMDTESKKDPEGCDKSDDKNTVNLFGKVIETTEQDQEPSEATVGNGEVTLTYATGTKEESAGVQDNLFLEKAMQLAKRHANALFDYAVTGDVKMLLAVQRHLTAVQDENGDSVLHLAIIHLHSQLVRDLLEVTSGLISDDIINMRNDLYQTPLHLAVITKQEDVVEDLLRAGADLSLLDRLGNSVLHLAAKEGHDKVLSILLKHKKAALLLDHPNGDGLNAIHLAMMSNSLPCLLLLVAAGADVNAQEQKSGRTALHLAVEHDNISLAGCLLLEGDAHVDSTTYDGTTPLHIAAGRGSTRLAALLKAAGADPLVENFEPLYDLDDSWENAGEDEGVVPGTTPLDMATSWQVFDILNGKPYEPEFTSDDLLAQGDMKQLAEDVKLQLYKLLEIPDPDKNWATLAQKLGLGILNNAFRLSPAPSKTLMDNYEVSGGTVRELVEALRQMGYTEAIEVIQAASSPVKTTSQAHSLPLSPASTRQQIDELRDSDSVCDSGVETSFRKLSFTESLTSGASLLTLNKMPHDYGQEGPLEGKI
T1 sequence (Q00653 whole entry, looked up): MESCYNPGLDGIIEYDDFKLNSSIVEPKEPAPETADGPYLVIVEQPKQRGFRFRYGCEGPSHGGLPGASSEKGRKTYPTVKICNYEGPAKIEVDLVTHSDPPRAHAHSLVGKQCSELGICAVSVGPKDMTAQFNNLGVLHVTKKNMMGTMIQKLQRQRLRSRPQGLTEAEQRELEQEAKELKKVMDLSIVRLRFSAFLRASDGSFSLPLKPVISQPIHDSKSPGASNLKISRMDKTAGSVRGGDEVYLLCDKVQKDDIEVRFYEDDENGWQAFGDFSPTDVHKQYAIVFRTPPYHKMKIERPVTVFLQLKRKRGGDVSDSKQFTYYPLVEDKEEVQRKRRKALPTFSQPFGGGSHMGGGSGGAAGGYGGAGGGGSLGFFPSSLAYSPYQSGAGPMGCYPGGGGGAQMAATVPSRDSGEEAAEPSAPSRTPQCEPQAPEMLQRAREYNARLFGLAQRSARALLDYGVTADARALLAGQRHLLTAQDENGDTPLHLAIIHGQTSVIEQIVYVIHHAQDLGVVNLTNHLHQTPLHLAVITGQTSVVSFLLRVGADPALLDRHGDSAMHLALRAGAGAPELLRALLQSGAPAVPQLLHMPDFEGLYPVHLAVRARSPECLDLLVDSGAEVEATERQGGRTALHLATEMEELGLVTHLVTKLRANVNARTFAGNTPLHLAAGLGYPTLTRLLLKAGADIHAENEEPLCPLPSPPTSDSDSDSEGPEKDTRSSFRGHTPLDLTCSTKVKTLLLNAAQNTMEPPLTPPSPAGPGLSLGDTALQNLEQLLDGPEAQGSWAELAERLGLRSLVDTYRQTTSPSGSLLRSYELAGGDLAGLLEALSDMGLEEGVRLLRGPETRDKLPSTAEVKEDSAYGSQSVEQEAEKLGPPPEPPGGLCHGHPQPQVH
T1 sequence (Q04206 whole entry, looked up): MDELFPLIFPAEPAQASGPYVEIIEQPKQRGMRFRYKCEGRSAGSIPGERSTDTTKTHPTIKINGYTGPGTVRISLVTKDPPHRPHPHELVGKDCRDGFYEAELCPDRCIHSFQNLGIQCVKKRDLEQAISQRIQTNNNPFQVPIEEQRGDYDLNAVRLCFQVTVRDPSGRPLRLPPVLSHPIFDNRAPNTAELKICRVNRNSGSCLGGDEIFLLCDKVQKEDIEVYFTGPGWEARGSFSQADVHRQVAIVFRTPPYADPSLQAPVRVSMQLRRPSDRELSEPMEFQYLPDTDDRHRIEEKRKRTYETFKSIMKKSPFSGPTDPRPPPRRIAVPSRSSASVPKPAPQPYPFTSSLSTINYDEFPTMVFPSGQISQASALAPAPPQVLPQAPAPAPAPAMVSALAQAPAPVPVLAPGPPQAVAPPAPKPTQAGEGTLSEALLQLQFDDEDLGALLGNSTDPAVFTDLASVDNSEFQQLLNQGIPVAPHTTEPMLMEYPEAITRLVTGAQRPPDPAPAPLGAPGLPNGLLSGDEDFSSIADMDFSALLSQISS

Row | SMILES | log(activity) [1] | inhibition (A549 [2]) | inhibition (A549 [3]) | inhibition (A549 [8]) | inhibition (A549 [11]) | CC50 (A549 [19]) [µM] | further results
1 | O=C(Nc1ccc(N2CCCC2)cc1Cl)c1cc(Cl)ccc1O | 1.51 | – | – | – | – | – | –
2 | O=C(Nc1ccc(NCc2ccco2)cc1Cl)c1cc(Cl)ccc1O | 2.13 | Active | Active | Active | Active | 76.3 | inhibition [4]: Active; inhibition [5]: Active; inhibition [6]: inactive; inhibition [7]: Active; log(activity) [9]: 1.22; inhibition [10]: Active; inhibition [12]: Active; inhibition [13]: Active; inhibition [14]: Active; inhibition [15]: Active; inhibition [16]: Active; inhibition [17]: Active; inhibition [18]: Active; inhibition [20]: Active; inhibition [21]: Active
3 | CCCC(C)(C)Nc1ccc(NC(=O)c2cc(Cl)ccc2O)c(Cl)c1 | 1.81 | – | – | – | – | 23.7 | –
4 | O=C(Nc1ccc(NCC2CCCC2)cc1Cl)c1cc(Cl)ccc1O | 1.42 | – | – | – | – | 141 | –
5 | O=C(Nc1ccc(NCc2ccccc2)cc1Cl)c1cc(Cl)ccc1O | 1.53 | – | – | – | – | 81.3 | –
6 | CCCN(CCC)c1ccc(NC(=O)c2cc(Cl)ccc2O)c(Cl)c1 | 1.91 | Active | Active | Active | Active | 323 | inhibition (SAEC [22]): Active
7 | O=C(Nc1ccc(NC2CCCC2)cc1Cl)c1cc(Cl)ccc1O | 1.44 | – | – | – | – | – | –
8 | CC(C)Nc1ccc(NC(=O)c2cc(Cl)ccc2O)c(Cl)c1 | 1.88 | Active | Active | Active | Active | 82.7 | –
9 | CC(C)(C)OC(=O)N1CCC(CNc2ccc(NC(=O)c3cc(Cl)ccc3O)c(Cl)c2)CC1 | 1.53 | – | – | – | – | – | –
10 | O=C(Nc1ccc(NCc2cccnc2)cc1Cl)c1cc(Cl)ccc1O | 0.54 | inactive | inactive | inactive | inactive | – | inhibition (SAEC [22]): inactive; inhibition (SAEC [23]): inactive; inhibition (SAEC [24]): inactive
11 | Nc1ccc(NC(=O)c2cc(Cl)ccc2O)c(Cl)c1 | -0.01 | – | – | – | – | – | –
12 | CC1(Nc2ccc(NC(=O)c3cc(Cl)ccc3O)c(Cl)c2)CCCCC1 | 1.82 | Active | inactive | Active | Active | 86.5 | inhibition [25]: inactive; log(activity) [26]: 1.57; inhibition [4]: Active; inhibition [5]: Active; inhibition [6]: inactive; inhibition [7]: Active; inhibition (SAEC [22]): Active; inhibition [10]: Active; inhibition (SAEC [23]): Active; inhibition [12]: inactive; inhibition [13]: Active; inhibition [14]: Active; inhibition [15]: Active; inhibition (SAEC [24]): Active; inhibition [16]: Active; inhibition [17]: Active; inhibition [18]: Active; inhibition [21]: Active
13 | O=C(Nc1ccc(NCc2ccc(F)cc2)cc1Cl)c1cc(Cl)ccc1O | 1.54 | – | – | – | – | – | –
14 | O=C(Nc1ccc(NCCCO)cc1Cl)c1cc(Cl)ccc1O | -0.16 | – | – | – | – | – | –
15 | CCCCCCC(C)Nc1ccc(NC(=O)c2cc(Cl)ccc2O)c(Cl)c1 (centres undefined) | 1.16 | – | – | – | – | 18.6 | –
16 | CCCNc1ccc(NC(=O)c2cc(Cl)ccc2O)c(Cl)c1 | 1.82 | Active | Active | Active | Active | 69.7 | inhibition (SAEC [24]): Active
17 | CS(=O)(=O)CCCn1c(Cn2c(=O)n(CC(F)(F)F)c3ccncc32)cc2cc(Cl)ccc21 | – | – | – | – | – | – | inhibition [27]: inactive; inhibition [15]: Active
18 | CC(=O)Nc1ccc(NC(=O)c2cc(Cl)ccc2O)c(Cl)c1 | 0.09 | – | – | – | – | – | –
19 | O=C(Nc1ccc(NCc2cc(C(F)(F)F)cc(C(F)(F)F)c2)cc1Cl)c1cc(Cl)ccc1O | 2.59 | – | – | – | – | 22.9 | –
20 | O=C(Nc1ccc(NCC2CCNCC2)cc1Cl)c1cc(Cl)ccc1O | -0.07 | – | – | – | – | – | –
21 | O=C(Nc1ccc(N2CCOCC2)cc1Cl)c1cc(Cl)ccc1O | 1.74 | Active | Active | Active | Active | 89.9 | –

Reference: ChEMBL document CHEMBL4819107, “Substituted N-(4-amino-2-chlorophenyl)-5-chloro-2-hydroxybenzamide analogues potently inhibit respiratory syncytial virus (RSV) replication and RSV infection-associated inflammatory responses” (Bioorg Med Chem, 2021)
